Seven substances from publication PMC3087843 (Nature structural & molecular biology, 2011) can be followed below.

T1 sequence (Q9NZ08 whole entry G346D/G514D/K528R/Q730E): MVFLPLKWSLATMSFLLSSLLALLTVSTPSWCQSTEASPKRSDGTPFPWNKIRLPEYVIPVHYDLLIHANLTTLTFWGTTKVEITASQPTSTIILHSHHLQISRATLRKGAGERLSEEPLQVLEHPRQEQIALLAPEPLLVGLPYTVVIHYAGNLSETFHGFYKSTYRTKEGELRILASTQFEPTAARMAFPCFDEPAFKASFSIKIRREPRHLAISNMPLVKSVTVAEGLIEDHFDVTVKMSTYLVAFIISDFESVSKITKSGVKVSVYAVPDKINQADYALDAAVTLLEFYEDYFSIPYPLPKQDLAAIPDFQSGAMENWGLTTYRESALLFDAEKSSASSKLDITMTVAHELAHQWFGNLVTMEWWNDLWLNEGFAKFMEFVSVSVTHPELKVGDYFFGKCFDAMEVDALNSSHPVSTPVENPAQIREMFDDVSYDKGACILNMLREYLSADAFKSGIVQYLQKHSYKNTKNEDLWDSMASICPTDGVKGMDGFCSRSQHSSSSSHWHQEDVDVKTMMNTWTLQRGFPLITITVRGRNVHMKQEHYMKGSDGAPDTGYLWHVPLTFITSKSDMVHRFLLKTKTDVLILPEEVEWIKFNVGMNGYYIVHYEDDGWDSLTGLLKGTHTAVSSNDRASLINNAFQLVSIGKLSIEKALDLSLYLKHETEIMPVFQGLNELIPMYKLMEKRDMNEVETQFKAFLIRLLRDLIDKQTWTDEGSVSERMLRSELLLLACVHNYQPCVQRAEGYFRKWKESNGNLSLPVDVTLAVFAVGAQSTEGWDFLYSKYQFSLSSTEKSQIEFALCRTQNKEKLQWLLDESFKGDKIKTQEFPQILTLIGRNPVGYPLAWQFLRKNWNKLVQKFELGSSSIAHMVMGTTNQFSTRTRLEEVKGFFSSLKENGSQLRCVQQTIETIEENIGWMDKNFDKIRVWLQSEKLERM

One experiment addresses T1, human ERAP1 (Homo sapiens, UniProt Q9NZ08, G346D/G514D/K528R/Q730E). Briefly: Peptide trimming assay. The format is biochemical. The conditions noted are these: 150 μM peptide, 3.5 μg ml^–1 ERAP1, 37°C, 50 mM Tris-HCl pH 7.8, 0.25 g L^–1 BSA, C18 RP-HPLC (Fig. 4a). In outline: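 Human ERAP1 (allelic variant) was baculovirus-expressed, Ni-NTA purified and treated with carboxypeptidase A at room temperature in PBS. Substrates were HPLC-purified synthetic peptides with mass confirmed by MS. Reactions were stopped with 0.6% (v/v) TFA, and the supernatant was run on C18 RP-HPLC with an acetonitrile gradient in 0.03% (v/v) TFA. Percent substrate cleaved was taken from integrated peak areas.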
For QLESIINFEKL, the “ERAP1 processing of SIINFEKL length variants” value (“ERAP1 processing” for short) is given as “processed efficiently”.

As to SIINFEKL [reference compound], the “ERAP1 processing” value is on record as “not long enough to be processed efficiently”.

FEKL: the “ERAP1 processing” value is listed as “not long enough to be processed efficiently”.

Consider INFEKL, for which the “ERAP1 processing” value is on record as “not processed appreciably”.

A further experiment addresses T1, human ERAP1. Briefly: Activation of L-AMC hydrolysis by ERAP1 in the presence of peptides. The experiment is classed as biochemical. The conditions noted are these: 100 μM L-AMC, 0–70 μM peptide, 0.87 μg ml^–1 ERAP1, 37°C (Fig. 6c,d).
Take L(N-Me)VAFKARAF [L^Me]: the “Activation of ERAP1 hydrolysis of L-AMC by increasing peptide concentrations” value was “activated”.

In the case of LVAFKARAF [L-peptide], the “Activation of ERAP1 hydrolysis of L-AMC by increasing peptide concentrations” value was “activated”.

With R(N-Me)VAEAAFAE, the “Activation of ERAP1 hydrolysis of L-AMC by increasing peptide concentrations” value is reported as “did not activate”.
